Assay results published in ChEMBL document CHEMBL3112528 (ACS Med Chem Lett, 2014).
Blank lines part the entries; values can stand above or below the compound they belong to.

Assays:
[1] = Oral bioavailability in dog at 1 mg/kg; type: ADME, organism-based, Canis lupus familiaris; conditions: in vivo
[2] = Oral bioavailability in rat at 1 mg/kg; type: ADME, organism-based; conditions: in vivo
Outline: (§1)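 Rats (n = 3) given 0.5 mg/kg intravenously and 1.0 mg/kg orally; values reported as mean ± spread over 3 animals.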

[3] = Clearance in rat at 0.5 mg/kg, iv and 1 mg/kg, po; type: ADME, organism-based; conditions: in vivo; outline: as §1
[4] = Half life in dog at 0.2 mg/kg, iv and 1 mg/kg, po; type: ADME, organism-based, Canis lupus familiaris; conditions: in vivo
[5] = Volume of distribution at steady state in dog at 0.2 mg/kg, iv and 1 mg/kg, po; type: ADME, organism-based, Canis lupus familiaris; conditions: in vivo, read-out: Vdss
[6] = Clearance in dog at 0.2 mg/kg, iv and 1 mg/kg, po; type: ADME, organism-based, Canis lupus familiaris; conditions: in vivo
[7] = Half life in rat at 0.5 mg/kg, iv and 1 mg/kg, po; type: ADME, organism-based; conditions: in vivo; outline: as §1
[8] = Volume of distribution at steady state in rat at 0.5 mg/kg, iv and 1 mg/kg, po; type: ADME, organism-based; conditions: in vivo, read-out: Vdss; outline: as §1
[9] = Half life in dog at 0.2 mg/kg, iv; type: ADME, organism-based, Canis lupus familiaris; design: dose 0.2 mg/kg, route intravenous; conditions: in vivo
[10] = Volume of distribution at steady state in dog at 0.2 mg/kg, iv; type: ADME, organism-based, Canis lupus familiaris; design: dose 0.2 mg/kg, route intravenous; conditions: in vivo, read-out: Vdss
[11] = Clearance in dog at 0.2 mg/kg, iv; type: ADME, organism-based, Canis lupus familiaris; design: dose 0.2 mg/kg, route intravenous; conditions: in vivo

bioavailability [1]: 3.5%
bioavailability [2]: < 1%
Structure (SMILES): CCOc1cc([C@@H](Nc2ccc3c(N)nccc3c2)C(=O)NS(=O)(=O)c2ccccc2)ccc1OC(C)C

clearance [3]: 26 mL/min/kg
half-life [4]: 2.2 h
Vd [5]: 4.2 L/kg
clearance [6]: 41 mL/min/kg
bioavailability [1]: 45%
bioavailability [2]: 7.9%
half-life [7]: 4.9 h
Vd [8]: 5.6 L/kg
Structure (SMILES): CCOc1ccc(F)c([C@@H](Nc2ccc3c(N)nccc3c2)C(=O)N2CCC[C@@H]2c2cc(NC(=O)OC)ccc2S(=O)(=O)C(C)C)c1

half-life [9]: 1.1 h
Vd [10]: 0.65 L/kg
clearance [11]: 14 mL/min/kg
Structure (SMILES): CCS(=O)(=O)c1ccccc1[C@H]1[C@@H](C(=O)O)CCN1C(=O)[C@H](Nc1ccc2c(N)nccc2c1)c1ccc(F)c(OC)c1

bioavailability [1]: 45%
bioavailability [2]: 31%
Structure (SMILES): CCOc1cc([C@@H](Nc2ccc3c(N)nccc3c2)C(=O)NCc2ccccc2)ccc1OC(C)C
